Results as given in ChEMBL document CHEMBL2040790 (Bioorg Med Chem Lett, 2012).
Active and inactive are the calls of the source. No cut-off for these calls is given here.

Key:
Vaccinia virus [1] = assay: Antiviral activity against Vaccinia virus; assay type: functional, organism-based; settings: Orthopoxvirus vaccinia
La Crosse virus [2] = assay: Antiviral activity against La Crosse virus infected in african green monkey Vero cells assessed as inhibition of virus-induced cytopathic effect by fluorometric analysis; assay type: functional, organism-based
Vaccinia virus [3] = assay: Antiviral activity against Vaccinia virus at 25 uM during single experiment set up; assay type: functional, organism-based; settings: Orthopoxvirus vaccinia
La Crosse virus [4] = assay: Antiviral activity against La Crosse virus infected in african green monkey Vero cells assessed as inhibition of virus-induced cytopathic effect at 25 uM during single experiment set up by fluorometric analysis; assay type: functional, organism-based
Vero = assay: Cytotoxicity against african green monkey Vero cells; assay type: cell-based; settings: chlorocebus sabaeus
Vaccinia virus [5] = assay: Antiviral activity against Vaccinia virus during single experiment set up; assay type: functional, organism-based; settings: Orthopoxvirus vaccinia
[6] = Solubility of the compound in water; assay type: physicochemical
[7] = Solubility of the compound in simulated gastric fluid; assay type: physicochemical
[8] = Solubility of the compound in Caco2 transport buffer; assay type: physicochemical, Caco-2
Vaccinia virus [9] = assay: Antiviral activity against Vaccinia virus at 25 uM during one experiment of multiple experiment set up; assay type: functional, organism-based; settings: Orthopoxvirus vaccinia
La Crosse virus [10] = assay: Antiviral activity against La Crosse virus infected in african green monkey Vero cells assessed as inhibition of virus-induced cytopathic effect at 5 uM after 4 days by spectrophotometric analysis; assay type: functional, organism-based
Summary of the method: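 Primary screen run at one fixed concentration of 5 μM. Compounds active at that level were then carried into dose-response testing (0.009–25 μM) against RVFV and LACV.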

Rift Valley fever virus = assay: Antiviral activity against Rift Valley fever virus at 5 uM; assay type: functional, organism-based
Summary of the method: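 Single-concentration primary screen at 5 μM. Molecules active there and bearing viable scaffolds were then taken into concentration-response testing over 0.009–25 μM.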

Ebolavirus = assay: Antiviral activity against Ebola virus; assay type: functional
[11] = system: Human immunodeficiency virus 1; assay: Antiviral activity against Human immunodeficiency virus 1; assay type: functional, organism-based
Tacaribe virus = assay: Antiviral activity against Tacaribe virus; assay type: functional, organism-based; settings: Mammarenavirus tacaribeense
[12] = system: Mammarenavirus choriomeningitidis; assay: Antiviral activity against Lymphocytic choriomeningitis virus; assay type: functional
[13] = system: Encephalomyocarditis virus; assay: Antiviral activity against Encephalomyocarditis virus; assay type: functional, organism-based
Sindbis virus = assay: Antiviral activity against Sindbis virus; assay type: functional, organism-based
Dengue virus = assay: Antiviral activity against Dengue virus; assay type: functional, organism-based
[14] = system: Orthohantavirus andesense; assay: Antiviral activity against Andes virus; assay type: functional
[15] = system: Respiratory syncytial virus; assay: Antiviral activity against Respiratory syncytial virus; assay type: functional, organism-based
[16] = system: unidentified influenza virus; assay: Antiviral activity against influenza virus; assay type: functional, organism-based
La Crosse virus [17] = assay: Antiviral activity against La Crosse virus infected in african green monkey Vero cells assessed as inhibition of virus-induced cytopathic effect during single experiment set up by fluorometric analysis; assay type: functional, organism-based

| Structure (SMILES) | EC50 (Vaccinia virus [1]) | EC50 (La Crosse virus [2]) | Activity (Vaccinia virus [3]) | Activity (La Crosse virus [4]) | Activity (Vero) | further results |
| --- | --- | --- | --- | --- | --- | --- |
| Cc1c(Cl)cccc1NC(=S)NC(=O)c1ccc(C(C)(C)C)cc1 | 6470 nM | 919 nM | inactive | inactive |  |  |
| CC(C)(C)c1ccc(C(=O)NC(=S)Nc2cc(Cl)ccc2Cl)cc1 | 2420 nM | 2450 nM | inactive | inactive |  |  |
| CC(C)(C)c1ccc(C(=O)NC(=S)Nc2cc(C(C)(C)C)ccc2O)cc1 | 980 nM | 3420 nM |  |  | Toxic |  |
| CC(C)(C)c1ccc(C(=O)NC(=S)Nc2ccc(CN3CCOCC3)cc2)cc1 | > 25000 nM | > 25000 nM | inactive | inactive | Toxic |  |
| COc1cc(NC(=S)NC(=O)c2ccc(C(C)(C)C)cc2)ccc1NC(=O)c1cccc(C(=O)O)c1 | > 25000 nM |  | inactive | inactive |  |  |
| CC(C)(C)c1ccc(C(=O)NC(=S)Nc2ccccc2C(=O)O)cc1 | > 25000 nM | > 25000 nM |  |  |  | EC50 (Vaccinia virus [5]): 2.29 µM |
| CNc1ccc(NC(=S)NC(=O)c2ccc(C(C)(C)C)cc2)c(Cl)c1.Cl | 330 nM | 240 nM |  |  |  | solubility [6]: 0.2 µg/mL; solubility ([7]; simulated gastric fluid, read-out: solubility): 3.2 µg/mL; solubility [8]: 0.1 µg/mL |
| CC(C)(C)c1ccc(C(=O)NC(=S)Nc2ccc(NC(=O)c3ccccc3)cc2)cc1 | 170 nM | 150 nM | inactive | inactive |  |  |
| CC(C)(C)c1ccc(C(=O)NC(=S)Nc2ccc(N)c(N)c2)cc1 | > 25000 nM | > 25000 nM |  |  |  | EC50 (Vaccinia virus [5]): 7.78 µM |
| CC(C)(C)c1ccc(C(=O)NC(=S)Nc2ccc(N)cc2)cc1 | 4410 nM | 2270 nM | inactive |  |  |  |
| COc1cc(NC(=S)NC(=O)c2ccc(C(C)(C)C)cc2)ccc1N | 2090 nM | 1690 nM | inactive | inactive |  |  |
| CC(C)(C)c1ccc(C(=O)NC(=S)Nc2ccc(N3CCCCC3)cc2)cc1 | > 25000 nM | > 25000 nM | inactive | inactive | Toxic |  |
| CC(=O)N1CCN(c2ccc(NC(=S)NC(=O)c3ccc(C(C)(C)C)cc3)cc2)CC1 | > 25000 nM | > 25000 nM | inactive | inactive | Toxic |  |
| CNc1ccc(C(=O)Nc2ccc(NC(=S)NC(=O)c3ccc(C(C)(C)C)cc3)cc2OC)cc1.Cl | 810 nM | > 25000 nM | inactive |  | Toxic |  |
| CC(C)(C)c1ccc(C(=O)NC(=S)Nc2ccc(N3CCOCC3)cc2)cc1 | > 25000 nM | > 25000 nM | inactive | inactive | Toxic |  |
| COc1cc(NC(=S)NC(=N)c2ccc(C(C)(C)C)cc2)ccc1NC(=O)c1ccccc1Cl | 7640 nM | 3010 nM |  |  |  | Activity (Vaccinia virus [9]): inactive |
| CNc1cccc(C(=O)Nc2ccc(NC(=S)NC(=O)c3ccc(C(C)(C)C)cc3)cc2OC)c1.Cl | 1630 nM | > 25000 nM |  |  | Toxic |  |
| COc1cc(NC(=S)NC(=O)c2ccc(C(C)(C)C)cc2)ccc1NC(=O)c1ccc(C(=O)O)cc1 | > 25000 nM | > 25000 nM | inactive | inactive |  |  |
| CC(C)(C)c1ccc(C(=O)NC(=S)Nc2ccccc2Cl)cc1 | 350 nM | 280 nM |  |  |  | Activity (La Crosse virus [10]): Active; Activity (Rift Valley fever virus): Active |
| COc1cc(NC(=S)NC(=O)c2ccc(C(C)(C)C)cc2)ccc1NC(=O)c1ccccc1Cl | 250 nM | 270 nM |  |  |  | Activity (La Crosse virus [10]): Active; Activity (Rift Valley fever virus): Active; Activity (Ebolavirus): Active; Activity [11]: Active; Activity (Tacaribe virus): Active; Activity [12]: Active; Activity [13]: Active; Activity (Sindbis virus): Active; Activity (Dengue virus): Active; Activity [14]: Active; Activity [15]: Active; Activity [16]: Active |
| CN(C)c1ccc(NC(=S)NC(=O)c2ccc(C(C)(C)C)cc2)c(Cl)c1.Cl | 3260 nM | 1550 nM |  |  |  | solubility ([7]; simulated gi fluid, BLD = below limit of detection): BLD |
| Cc1ccc(Cl)c(NC(=S)NC(=O)c2ccc(C(C)(C)C)cc2)c1 | 660 nM | 1670 nM |  | inactive |  |  |
| CC(C)(C)c1ccc(C(=O)NC(=S)Nc2ccc(CN3CCCCC3)cc2)cc1 | > 25000 nM | > 25000 nM | inactive | inactive | Toxic |  |
| Cc1ccc(O)c(NC(=S)NC(=O)c2ccc(C(C)(C)C)cc2)c1 | > 25000 nM | > 25000 nM |  |  | Toxic |  |
| CC(C)(C)c1ccc(C(=O)NC(=S)Nc2ccccc2CN)cc1 | > 25000 nM | > 25000 nM |  |  |  | EC50 (La Crosse virus [17]): 6.93 µM |
| CC(C)(C)c1ccc(C(=O)NC(=S)Nc2cccc(N)c2)cc1 | 2720 nM | 2190 nM | inactive |  |  |  |
